# What was measured:
# [1] = Inhibition of Escherichia coli topoisomerase 4 assessed as inhibition of decatenation of catenated kinetoplast DNA after 30 mins by electrophoretic analysis
# DNA gyrase = DNA gyrase (Escherichia coli, UniProt P0AES4+P0AES6); experiment: Inhibition of Escherichia coli DNA gyrase assessed as supercoiled plasmid DNA formation after 30 mins by electrophoretic analysis; format: protein-complex assay
# [2] = Inhibition of purified recombinant Escherichia coli topoisomerase 1 assessed as relaxation of supercoiled plasmid DNA after 30 mins by electrophoretic analysis
# Staphylococcus aureus [3] = experiment: Antimicrobial activity against methicillin-resistant Staphylococcus aureus NRS 70 by microbroth dilution method; format: functional
# [4] = Solubility of the compound in DMEM/FBS medium; format: physicochemical
# Procedure, shortened: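 Solubility limit estimated from 2-fold serial dilutions in DMEM with 5% FBS kept overnight at 37 °C; highest concentration with no visible precipitate taken.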
# Enterococcus faecalis = experiment: Antimicrobial activity against Enterococcus faecalis ATCC 33186 by microbroth dilution method; format: functional
# Vero = experiment: Cytotoxicity against african green monkey Vero cells assessed as reduction in cell viability by MTT assay; format: cell-based; details: Chlorocebus sabaeus
# Procedure, shortened: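 Vero kidney epithelial cells (ATCC CCL-81) in DMEM/10% FBS, trypsinized, seeded near 10% confluence, left overnight to adhere; medium swapped for DMEM/FBS with 2-fold serial compound dilutions.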
# Escherichia coli [5] = experiment: Antimicrobial activity against Escherichia coli K-12 by microbroth dilution method; format: functional
# Staphylococcus aureus [6] = experiment: Antimicrobial activity against methicillin-sensitive Staphylococcus aureus ATCC 29213 by microbroth dilution method; format: functional
# Pseudomonas aeruginosa = experiment: Antimicrobial activity against Pseudomonas aeruginosa PAO1 at >200 ug/ml by microbroth dilution method; format: functional
# Escherichia coli [7] = experiment: Antimicrobial activity against tolC-deficient Escherichia coli by microbroth dilution method; format: functional
# [8] = Selectivity index, ratio of CC50 for african green monkey Vero cells to IC50 for methicillin-resistant Staphylococcus aureus NRS 70; format: functional
# Procedure, shortened: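 Vero kidney epithelial cells were grown in DMEM/10% FBS, trypsinized, seeded at about 10% confluence and left overnight to adhere. They were then exposed to 2-fold serial compound dilutions in DMEM/FBS, and viability was read by MTT after overnight solubilization. SI = cytotoxic IC50 divided by MIC against MRSA.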
# [9] = tested on: Mycobacterium tuberculosis; experiment: Antimicrobial activity against Mycobacterium tuberculosis H37Rv by microbroth dilution method; format: functional
# Klebsiella pneumoniae = experiment: Antimicrobial activity against Klebsiella pneumoniae ATCC 33495 at >200 ug/ml by microbroth dilution method; format: functional
SMILES,IC50 [1] [µM],IC50 (DNA gyrase) [µM],IC50 [2] [µM],MIC (Staphylococcus aureus [3]) [mg/L],solubility [4] [mg/mL],MIC (Enterococcus faecalis) [mg/L],IC50 (Vero) [mg/L],MIC (Escherichia coli [5]) [mg/L],MIC (Staphylococcus aureus [6]) [mg/L],MIC (Pseudomonas aeruginosa) [mg/L],MIC (Escherichia coli [7]) [mg/L],Selectivity Index [8],MIC [9] [mg/L],MIC (Klebsiella pneumoniae) [mg/L]
CCCCCCCCOc1ccccc1C1CC(=O)c2ccc(O)cc2O1 (stereo not given),> 1000,> 1000,> 500,3.13,> 0.2,1.56,17,> 200,12.5,> 200,> 200,5.4,> 200,> 200
CCCCCCCC1C/C(=N\O)c2c(O)cc(O)cc2O1 (stereo not given),–,–,–,–,> 0.2,6.25,9.6,> 200,–,> 200,–,3.1,100,> 200
CCn1cc(C(=O)O)c(=O)c2ccc(C)nc21 [NALIDIXIC ACID],806,–,–,–,–,–,–,–,–,–,–,–,–,–
CCCCCCOc1ccccc1C1CC(=O)c2ccc(O)cc2O1 (stereo not given),> 1000,> 1000,> 500,1.56,> 0.2,50,24.5,> 200,1.56,> 200,1.56,15.7,> 200,> 200
CCCCCCCCCC1C/C(=N\O)c2c(O)cc(O)cc2O1 (stereo not given),–,–,–,12.5,0.0375,6.25,10.1,> 200,12.5,> 200,> 200,0.8,100,> 200
CCCCCCCCCC1C/C(=N\OCc2ccccc2)c2c(O)cc(O)cc2O1 (stereo not given),–,–,–,> 200,–,50,–,> 200,> 200,> 200,> 200,–,> 200,> 200
CCCCCCCCOc1cc(O)cc(O)c1C(=O)C(C)CC (racemic),30,> 1000,> 500,1.56,–,0.78,–,> 200,1.56,> 200,> 200,–,100,> 200
O=C1CC2(CCCCCC2)Oc2cc(O)ccc21,–,–,–,50,–,200,–,> 200,50,> 200,12.5,–,100,> 200
CCCC1CC(=O)c2ccc(O)cc2O1 (stereo not given),–,–,–,> 200,–,> 200,–,> 200,200,> 200,50,–,200,> 200
CCCCCCCC1CC(=O)c2c(OCOC)cc(OCOC)cc2O1 (stereo not given),–,–,–,> 200,–,> 200,–,> 200,> 200,> 200,12.5,–,50,> 200
CCCCCCCCCC1CC(=O)c2c(O)cc(O)cc2O1 (stereo not given),–,–,–,3.13,> 0.2,100,8.6,> 200,100,> 200,12.5,2.8,100,> 200
CSc1ccc2c(c1)N(CCC1CCCCN1C)c1ccccc1S2 (stereo not given) [THIORIDAZINE],–,–,–,–,–,–,5.3,–,–,–,–,–,–,–
CCCCCc1cc(OC(=O)c2c(O)cc(O)cc2CCCCC)cc(O)c1C(=O)O,–,–,14,–,–,–,–,–,–,–,–,–,–,–
CC1(C)C2CC=C(C3CC(=O)c4ccc(O)cc4O3)C1C2 (stereo not given),–,–,–,200,–,> 200,–,> 200,200,> 200,6.25,–,> 200,> 200
CCCCCCCC1CC(=O)c2ccc(O)cc2O1 (stereo not given),–,–,–,> 200,–,> 200,–,> 200,> 200,> 200,1.56,–,50,> 200
COCOc1ccc(C(=O)/C=C/C2=CCC3CC2C3(C)C)c(O)c1 (stereo not given),–,–,–,> 200,–,> 200,–,> 200,> 200,> 200,25,–,100,> 200
C=CCOc1ccc(/C=C/C(=O)c2ccc(O)cc2O)cc1,–,–,–,> 200,–,100,–,> 200,25,> 200,> 200,–,50,> 200
C=CCOc1ccccc1/C=C/C(=O)c1ccc(O)cc1,–,–,–,6.25,–,100,–,> 200,12.5,> 200,6.25,–,200,> 200
CCCC1CC(=O)c2c(O)cc(O)cc2O1 (stereo not given),–,–,–,100,–,200,–,> 200,100,> 200,50,–,200,> 200
O=C1CC(c2ccc(N3CCCCC3)cc2)Oc2cc(O)ccc21 (stereo not given),–,–,–,> 200,–,200,–,> 200,> 200,> 200,12.5,–,> 200,> 200
C=CCOc1ccccc1C1CC(=O)c2ccc(O)cc2O1 (stereo not given),–,–,–,25,–,50,–,> 200,25,> 200,12.5,–,100,> 200
CC(C)=CCCC(C)CC1CC(=O)c2ccc(O)cc2O1 (stereo not given),–,–,–,3.13,> 0.2,12.5,28.8,> 200,6.25,> 200,1.56,9.2,200,> 200
CCCCCCCCOc1ccccc1/C=C/C(=O)c1ccc(O)cc1O,–,–,–,6.25,–,1.56,–,> 200,25,> 200,> 200,–,> 200,> 200
O=C1CC(C2CCCCC2)Oc2cc(O)cc(O)c21 (stereo not given),–,–,–,25,–,25,–,> 200,25,> 200,6.25,–,100,> 200

# — ChEMBL document CHEMBL3351381, “Synthesis, structure-activity relationship studies, and antibacterial evaluation of 4-chromanones and chalcones, as well as olympicin A and derivatives” (J Med Chem, 2014)
